Data: ChEMBL document CHEMBL5678806, “NMS-P937, an orally available, specific small-molecule polo-like kinase 1 inhibitor with antitumor activity in solid and hematologic malignancies” (Mol Cancer Ther, 2012)
pIC50: −log10 of the molar value.

How the values were obtained:
[1] = Inhibition of AUR2 (unknown origin) in presence of [gamma-33P]ATP; set-up: species or system Homo sapiens
[2] = molecular target: Calcium/calmodulin-dependent protein kinase type II subunit delta (Homo sapiens) (UniProt Q13557); test: Inhibition of recombinant full length human CaMKIIdelta assessed as residual activity at 0.1 uM relative to control
Sequence of Calcium/calmodulin-dependent protein kinase type II subunit delta (Homo sapiens) (Q13557 whole entry): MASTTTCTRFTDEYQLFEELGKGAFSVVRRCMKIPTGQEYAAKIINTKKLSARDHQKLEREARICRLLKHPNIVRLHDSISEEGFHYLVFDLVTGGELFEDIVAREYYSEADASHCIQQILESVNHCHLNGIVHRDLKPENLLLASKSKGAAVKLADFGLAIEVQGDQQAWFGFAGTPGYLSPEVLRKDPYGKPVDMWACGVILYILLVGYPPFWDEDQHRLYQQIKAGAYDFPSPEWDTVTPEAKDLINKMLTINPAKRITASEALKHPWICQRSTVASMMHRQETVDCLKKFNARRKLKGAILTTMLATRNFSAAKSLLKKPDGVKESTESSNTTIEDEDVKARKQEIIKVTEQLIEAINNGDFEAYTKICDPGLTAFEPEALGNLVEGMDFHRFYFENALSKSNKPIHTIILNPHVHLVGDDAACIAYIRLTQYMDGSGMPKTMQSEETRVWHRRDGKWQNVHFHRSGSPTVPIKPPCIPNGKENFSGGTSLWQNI

[3] = molecular target: Serine/threonine-protein kinase Chk1 (Homo sapiens) (UniProt O14757); test: Inhibition of N-terminal GST-tagged full length human CHK1 expressed in Sf21 cells assessed as residual activity at 0.1 uM relative to control
Sequence of Serine/threonine-protein kinase Chk1 (Homo sapiens) (O14757 whole entry): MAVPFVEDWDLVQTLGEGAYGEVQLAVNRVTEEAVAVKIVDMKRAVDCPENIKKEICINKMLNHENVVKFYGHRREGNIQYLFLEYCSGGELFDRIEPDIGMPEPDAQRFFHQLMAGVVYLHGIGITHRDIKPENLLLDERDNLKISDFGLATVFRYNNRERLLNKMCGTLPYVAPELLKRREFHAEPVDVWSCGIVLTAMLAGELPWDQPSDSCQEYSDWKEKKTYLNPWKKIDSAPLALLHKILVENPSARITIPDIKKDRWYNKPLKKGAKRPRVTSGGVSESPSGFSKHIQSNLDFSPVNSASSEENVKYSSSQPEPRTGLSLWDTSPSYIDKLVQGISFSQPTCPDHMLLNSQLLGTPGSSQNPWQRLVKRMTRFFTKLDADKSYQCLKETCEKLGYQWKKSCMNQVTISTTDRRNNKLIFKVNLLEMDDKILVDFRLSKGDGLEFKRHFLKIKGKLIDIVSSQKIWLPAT

[4] = molecular target: Dual specificity protein kinase CLK2 (Homo sapiens) (UniProt P49760); test: Inhibition of N-terminal GST-tagged recombinant human CLK2 (138 to end residues) expressed in baculovirus infected Sf21 cells assessed as residual activity at 0.1 uM relative to control
Sequence of Dual specificity protein kinase CLK2 (Homo sapiens) (P49760 whole entry, looked up): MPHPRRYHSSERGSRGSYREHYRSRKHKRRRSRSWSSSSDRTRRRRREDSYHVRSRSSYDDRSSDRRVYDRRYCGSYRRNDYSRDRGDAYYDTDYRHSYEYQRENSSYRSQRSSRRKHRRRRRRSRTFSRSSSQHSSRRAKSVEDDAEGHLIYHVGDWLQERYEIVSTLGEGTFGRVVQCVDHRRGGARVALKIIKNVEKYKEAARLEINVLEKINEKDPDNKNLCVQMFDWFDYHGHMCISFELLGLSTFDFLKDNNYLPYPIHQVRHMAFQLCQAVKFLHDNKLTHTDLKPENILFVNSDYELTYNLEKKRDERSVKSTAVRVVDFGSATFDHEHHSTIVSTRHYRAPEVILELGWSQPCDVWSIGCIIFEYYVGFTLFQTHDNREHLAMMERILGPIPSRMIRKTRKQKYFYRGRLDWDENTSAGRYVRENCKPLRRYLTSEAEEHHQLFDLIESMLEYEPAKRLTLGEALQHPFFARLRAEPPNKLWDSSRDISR

[5] = molecular target: Inhibitor of nuclear factor kappa-B kinase subunit beta (Homo sapiens) (UniProt O14920); test: Inhibition of N-terminal His6 tagged recombinant full-length human IKKbeta expressed in baculovirus infected Sf21 cells assessed as residual activity at 0.1 uM relative to control
[6] = molecular target: Dual specificity tyrosine-phosphorylation-regulated kinase 2 (Homo sapiens) (UniProt Q92630); test: Inhibition of 6His-tagged recombinant full-length human DYRK2 expressed in baculovirus infected Sf21 cells assessed as residual activity at 1 uM relative to control
[7] = molecular target: Homeodomain-interacting protein kinase 2 (Homo sapiens) (UniProt Q9H2X6); test: Inhibition of N-terminal His6-tagged recombinant human HIPK2 (165 to 564 residues) expressed in baculovirus infected Sf21 cells assessed as residual activity at 1 uM relative to control
Sequence of Homeodomain-interacting protein kinase 2 (Homo sapiens) (Q9H2X6 whole entry, looked up, the tested form may be a part): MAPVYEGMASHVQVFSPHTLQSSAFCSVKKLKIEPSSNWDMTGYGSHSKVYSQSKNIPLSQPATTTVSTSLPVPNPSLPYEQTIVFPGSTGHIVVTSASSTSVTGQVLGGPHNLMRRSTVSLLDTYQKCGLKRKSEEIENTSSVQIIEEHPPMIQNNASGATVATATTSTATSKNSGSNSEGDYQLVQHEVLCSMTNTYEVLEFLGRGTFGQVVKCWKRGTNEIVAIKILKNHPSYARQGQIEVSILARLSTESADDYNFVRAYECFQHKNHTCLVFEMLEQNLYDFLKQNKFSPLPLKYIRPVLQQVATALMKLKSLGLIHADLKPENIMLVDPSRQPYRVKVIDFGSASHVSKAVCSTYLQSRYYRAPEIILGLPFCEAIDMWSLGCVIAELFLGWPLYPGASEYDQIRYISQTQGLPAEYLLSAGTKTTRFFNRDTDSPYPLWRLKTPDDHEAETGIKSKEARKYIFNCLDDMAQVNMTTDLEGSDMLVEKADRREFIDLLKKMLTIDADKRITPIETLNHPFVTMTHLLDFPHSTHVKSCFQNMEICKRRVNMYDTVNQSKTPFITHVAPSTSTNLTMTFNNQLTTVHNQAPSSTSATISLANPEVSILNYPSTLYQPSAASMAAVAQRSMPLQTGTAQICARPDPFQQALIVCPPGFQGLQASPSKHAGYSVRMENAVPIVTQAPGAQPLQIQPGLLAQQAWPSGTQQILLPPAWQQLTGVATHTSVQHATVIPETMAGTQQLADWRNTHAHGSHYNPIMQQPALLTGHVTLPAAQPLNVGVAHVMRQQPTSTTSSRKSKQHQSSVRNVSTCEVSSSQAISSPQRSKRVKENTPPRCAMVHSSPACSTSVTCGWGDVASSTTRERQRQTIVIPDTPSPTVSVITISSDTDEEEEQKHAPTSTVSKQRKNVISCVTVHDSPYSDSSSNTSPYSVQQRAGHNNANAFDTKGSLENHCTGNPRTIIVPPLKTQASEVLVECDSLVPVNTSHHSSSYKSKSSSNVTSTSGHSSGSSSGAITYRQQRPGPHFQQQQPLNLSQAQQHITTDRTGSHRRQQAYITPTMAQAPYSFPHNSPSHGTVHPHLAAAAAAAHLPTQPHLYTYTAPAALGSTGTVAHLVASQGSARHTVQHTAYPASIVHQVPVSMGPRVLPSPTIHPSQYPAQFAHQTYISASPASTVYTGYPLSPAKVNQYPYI

[8] = molecular target: Ribosomal protein S6 kinase beta-1 (Homo sapiens) (UniProt P23443); test: Inhibition of N-terminal His6-tagged recombinant p70S6K (1 to 421 residues) (unknown origin) expressed in baculovirus infected Sf21 cells assessed as residual activity at 1 uM relative to control
Sequence of Ribosomal protein S6 kinase beta-1 (Homo sapiens) (P23443 whole entry, looked up, the tested form may be a part): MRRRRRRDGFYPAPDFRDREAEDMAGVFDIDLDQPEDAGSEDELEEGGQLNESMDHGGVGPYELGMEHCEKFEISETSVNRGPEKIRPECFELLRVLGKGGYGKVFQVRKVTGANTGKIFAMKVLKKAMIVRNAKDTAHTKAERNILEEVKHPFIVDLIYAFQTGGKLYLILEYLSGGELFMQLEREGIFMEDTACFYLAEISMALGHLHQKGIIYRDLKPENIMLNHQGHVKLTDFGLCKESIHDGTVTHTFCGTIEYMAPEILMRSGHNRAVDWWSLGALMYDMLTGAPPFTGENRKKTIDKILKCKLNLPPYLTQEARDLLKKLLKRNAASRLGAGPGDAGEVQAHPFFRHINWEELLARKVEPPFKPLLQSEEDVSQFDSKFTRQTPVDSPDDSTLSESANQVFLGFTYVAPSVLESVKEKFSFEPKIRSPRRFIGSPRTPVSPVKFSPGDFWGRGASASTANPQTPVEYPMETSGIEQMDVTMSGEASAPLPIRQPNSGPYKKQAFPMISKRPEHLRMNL

[9] = molecular target: Mitogen-activated protein kinase 12 (Homo sapiens) (UniProt P53778); test: Inhibition of recombinant GST fusion protein corresponding to full-length human SAPK3 expressed in E. coli assessed as residual activity at 1 uM relative to control
[10] = molecular target: Angiopoietin-1 receptor (Homo sapiens) (UniProt Q02763); test: Inhibition of N-terminal His6-tagged recombinant human Tie2 (771 to end residues) expressed in baculovirus infected Sf21 cells assessed as residual activity at 1 uM relative to control
Sequence of Angiopoietin-1 receptor (Homo sapiens) (Q02763 whole entry): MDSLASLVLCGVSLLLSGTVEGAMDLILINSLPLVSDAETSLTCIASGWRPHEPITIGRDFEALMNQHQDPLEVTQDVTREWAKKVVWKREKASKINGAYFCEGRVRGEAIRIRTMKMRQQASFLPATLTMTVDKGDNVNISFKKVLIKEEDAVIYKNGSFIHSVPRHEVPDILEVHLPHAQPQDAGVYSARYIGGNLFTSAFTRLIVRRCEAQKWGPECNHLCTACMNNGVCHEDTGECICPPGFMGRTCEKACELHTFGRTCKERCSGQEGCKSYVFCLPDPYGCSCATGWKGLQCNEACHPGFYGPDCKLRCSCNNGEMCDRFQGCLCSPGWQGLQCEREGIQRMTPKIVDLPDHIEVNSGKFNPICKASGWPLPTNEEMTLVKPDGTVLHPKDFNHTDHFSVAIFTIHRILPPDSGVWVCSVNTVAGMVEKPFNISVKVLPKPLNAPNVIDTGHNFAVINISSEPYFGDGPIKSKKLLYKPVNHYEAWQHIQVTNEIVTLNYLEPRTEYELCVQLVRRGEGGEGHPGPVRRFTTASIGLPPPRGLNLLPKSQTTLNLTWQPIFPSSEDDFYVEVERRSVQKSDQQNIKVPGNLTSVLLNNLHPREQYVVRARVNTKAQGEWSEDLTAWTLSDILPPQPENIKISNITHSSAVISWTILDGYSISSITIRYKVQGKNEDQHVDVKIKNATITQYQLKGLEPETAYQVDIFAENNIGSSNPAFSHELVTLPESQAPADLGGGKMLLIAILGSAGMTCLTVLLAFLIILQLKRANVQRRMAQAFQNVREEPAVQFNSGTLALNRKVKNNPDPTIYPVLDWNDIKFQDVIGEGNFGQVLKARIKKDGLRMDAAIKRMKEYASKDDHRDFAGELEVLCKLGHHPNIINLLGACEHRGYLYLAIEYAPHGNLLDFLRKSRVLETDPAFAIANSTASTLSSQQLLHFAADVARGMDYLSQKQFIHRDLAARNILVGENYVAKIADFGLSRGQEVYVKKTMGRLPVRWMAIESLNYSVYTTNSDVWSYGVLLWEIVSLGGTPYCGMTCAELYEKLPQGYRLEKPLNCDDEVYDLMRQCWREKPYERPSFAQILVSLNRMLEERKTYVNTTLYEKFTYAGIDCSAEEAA

[11] = molecular target: Serine/threonine-protein kinase ULK3 (Homo sapiens) (UniProt Q6PHR2); test: Inhibition of N-terminal 6His-tagged recombinant human full-length ULK3 expressed in baculovirus infected Sf21 cells assessed as residual activity at 1 uM relative to control
[12] = test system: LoVo; test: Antiproliferative activity against human LoVo cells assessed as inhibition of cell growth incubated for 72 hrs by cell-titer glo assay; assay type: functional, cell-based
Method in brief: (§1)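 Cells seeded at 10,000–30,000/cm² (adherent) or 100,000/mL (nonadherent) in medium with 10% fetal calf serum; after 24 h, treated in duplicate with serial dilutions for 72 h. Viable cell number read by CellTiter-Glo luminescence; IC50 from sigmoidal fit; at least two independent experiments.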

[13] = test system: LS174T; test: Antiproliferative activity against human LS174T cells assessed as inhibition of cell growth incubated for 72 hrs by cell-titer glo assay; assay type: functional, cell-based; method in brief: as §1
[14] = test system: T84; test: Antiproliferative activity against human T84 cells assessed as inhibition of cell growth incubated for 72 hrs by cell-titer glo assay; assay type: functional, cell-based; conditions: T84, 72 h
[15] = test system: COLO 320; test: Antiproliferative activity against human COLO 320 cells assessed as inhibition of cell growth incubated for 72 hrs by cell-titer glo assay; assay type: functional, cell-based; conditions: COLO 320, 72 h
Method in brief: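 Cells seeded 10,000–30,000/cm² (adherent) or 100,000/mL (suspension) in medium with 10% fetal calf serum; after 24 h treated in duplicate with serial dilutions for 72 h. Viable cells read by CellTiter-Glo luminescence; IC50 from sigmoidal fit; at least two independent experiments.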

[16] = test system: HOP-92; test: Antiproliferative activity against human HOP-92 cells assessed as inhibition of cell growth incubated for 72 hrs by cell-titer glo assay; assay type: functional, cell-based; conditions: HOP-92, 72 h; method in brief: as §1
[17] = test system: NCI-H1299; test: Antiproliferative activity against human NCI-H1299 cells assessed as inhibition of cell growth incubated for 72 hrs by cell-titer glo assay; assay type: functional, cell-based; conditions: NCI-H1299, 72 h
Method in brief: (§2)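 Cells from ATCC or ECACC, kept in supplier-recommended medium with 1% penicillin-streptomycin at 37°C, 5% CO₂. Seeded at 10,000–30,000/cm² (adherent) or 100,000/mL (nonadherent) in medium with 10% fetal calf serum. Dosed after 24 h in duplicate with serial dilutions. Viable cells read by CellTiter-Glo 72 h later. IC50 from sigmoidal fit. At least two independent experiments.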

[18] = test system: NCI-H82; test: Antiproliferative activity against human NCI-H82 cells assessed as inhibition of cell growth incubated for 72 hrs by cell-titer glo assay; assay type: functional, cell-based; conditions: NCI-H82, 72 h; method in brief: as §2
[19] = test system: SK-MEL-28; test: Antiproliferative activity against human SK-MEL-28 cells assessed as inhibition of cell growth incubated for 72 hrs by cell-titer glo assay; assay type: functional, cell-based; conditions: SK-MEL-28, 72 h
[20] = test system: MeWo; test: Antiproliferative activity against human MeWo cells assessed as inhibition of cell growth incubated for 72 hrs by cell-titer glo assay; assay type: functional, cell-based; method in brief: as §2
[21] = test system: NHDF; test: Induction of DNA damage in human NHDF cells assessed as H2AX phosphorylation at 0.5 to 1 uM incubated for 8 hrs by Western blotting analysis; assay type: toxicity, cell-based; conditions: dose 0.5-1 µM
[22] = test system: A2780; test: Induction of cell cycle arrest in human A2780 cells assessed as accumulation of cells in G2/M phase by measuring PLK1 phosphorylation on Thr210 incubated for 24 hrs by Western blotting analysis; assay type: functional, cell-based; conditions: dose 0.02-0.2 µmol/L
Method in brief: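 A2780 ovarian carcinoma cells treated 24 h with a range of concentrations, with DMSO and nocodazole controls. 20 µg protein extract separated by SDS-PAGE and immunoblotted with chemiluminescent detection. Probed for total and phospho-Thr210 PLK1, phospho-Ser10 histone H3, phospho-Thr199 NPM and phospho-Tyr15 CDK1. Total NPM, tubulin and total CDK1 served as loading controls.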

[23] = molecular target: PDPK1, 3-phosphoinositide-dependent protein kinase 1 (Homo sapiens) (UniProt O15530); test: Inhibition of N-terminal His6-tagged recombinant human PDK1 (52 to end residues) expressed in baculovirus infected Sf21 cells assessed as residual activity at 1 uM relative to control
Sequence of PDPK1, 3-phosphoinositide-dependent protein kinase 1 (Homo sapiens) (O15530 whole entry, looked up): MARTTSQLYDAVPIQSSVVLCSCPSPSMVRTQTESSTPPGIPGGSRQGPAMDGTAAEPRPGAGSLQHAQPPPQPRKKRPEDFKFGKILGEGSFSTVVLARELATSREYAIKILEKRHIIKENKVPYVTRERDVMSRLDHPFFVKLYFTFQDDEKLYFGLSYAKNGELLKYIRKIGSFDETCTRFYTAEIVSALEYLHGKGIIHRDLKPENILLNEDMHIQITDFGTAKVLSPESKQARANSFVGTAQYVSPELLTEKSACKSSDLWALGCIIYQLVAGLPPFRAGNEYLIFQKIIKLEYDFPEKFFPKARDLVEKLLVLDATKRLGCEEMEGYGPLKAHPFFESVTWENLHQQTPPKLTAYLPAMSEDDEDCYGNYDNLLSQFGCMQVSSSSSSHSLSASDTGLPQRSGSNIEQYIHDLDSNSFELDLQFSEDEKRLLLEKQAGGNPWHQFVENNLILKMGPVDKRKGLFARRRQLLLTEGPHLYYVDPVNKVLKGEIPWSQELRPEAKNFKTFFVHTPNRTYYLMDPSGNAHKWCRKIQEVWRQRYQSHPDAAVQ

[24] = molecular target: 3-phosphoinositide-dependent protein kinase 1 (Homo sapiens) (UniProt O15530); test: Inhibition of N-terminal His6-tagged recombinant human PDK1 (52 to end residues) expressed in baculovirus infected Sf21 cells assessed as residual activity at 0.1 uM relative to control
Sequence of 3-phosphoinositide-dependent protein kinase 1 (Homo sapiens) (O15530 whole entry, looked up): as above

[25] = Antitumor activity against human Acute myeloid leukemic cell xenografted in nu/nu mouse assessed as increase in median survival time at 120 mg/kg, po administered for 2 days and measured after 10 days in presence of cytarabine (reference value: 34 days); conditions: time 2 day

Q: With `CN1CCN(c2ccc(OC(F)(F)F)c(Nc3ncc4c(n3)-c3c(c(C(N)=O)nn3CCO)CC4)c2)CC1` [ONVANSERTIB] as the compound, how does the pIC50 [1] read?
A: < 5.00

Q: And the Activity [2]?
A: 88%

Q: What about the Activity [3] of the same compound?
A: 113%

Q: What about the Activity [4] of the same compound?
A: 52%

Q: What about the Activity [5] of the same compound?
A: 122%

Q: What about the Activity [6] of the same compound?
A: 83%

Q: What about the Activity [7] of the same compound?
A: 96%

Q: And the Activity [8]?
A: 76%

Q: And the Activity [9]?
A: 113%

Q: And the Activity [10]?
A: 114%

Q: What about the Activity [11] of the same compound?
A: 127%

Q: And the pIC50 [12]?
A: 7.19

Q: And the pIC50 [13]?
A: 6.79

Q: What about the pIC50 [14] of the same compound?
A: 6.76

Q: And the pIC50 [15]?
A: 6.72

Q: What about the pIC50 [16] of the same compound?
A: 6.55

Q: And the pIC50 [17]?
A: 6.46

Q: What about the pIC50 [18] of the same compound?
A: 7.80

Q: What about the pIC50 [19] of the same compound?
A: 7.11

Q: What about the pIC50 [20] of the same compound?
A: 6.63

Q: And the Activity [21]?
A: Toxic

Q: What about the Activity [22] of the same compound?
A: Dose-Dependent Effect

Q: And the Activity [23]?
A: 144%

Q: And the Activity [24]?
A: 142%

Q: And the Time [25]?
A: 79 days
